This is an account of results in ChEMBL document CHEMBL1122273, “5-sulfamoylorthanilic acids, a sulfonamide series with salidiuretic activity” (J Med Chem, 1983).

The structures appear in SMILES notation.

Test [1] is filed under the species Rattus norvegicus. The experiment in a line: Diuretic activity in the rats, determined by a modified Lipschitz test. Type of test: functional, Urine. The procedure, abridged: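 Modified Lipschitz test: rats deprived of water 24 h, grouped in threes of similar weight in diuresis funnels. Oral dose of 50 mg/kg, suspended in 2% starch solution, by stomach tube.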

The species entered for test [2] is Rattus norvegicus. Put plainly: Saluretic activity in the rat measured as concentration of chloride in urine. Format: functional. The procedure, abridged: (§1)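 Rats deprived of food 24 h, water ad libitum, dosed 50 mg/kg by stomach tube as suspension in 2% starch, no extra water load. Groups of three in diuresis funnels; urine over first 5 h collected. Na⁺ and K⁺ by flame photometry, Cl⁻ argentometrically; expressed as mequiv/kg.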

Test [3] is filed under the species Rattus norvegicus. Put plainly: Saluretic activity in the rat measured as concentration of K+ in urine. Format: functional. The procedure, abridged: as §1
For test [4], the species on record is Rattus norvegicus. Put plainly: Saluretic activity in the rat measured as concentration of Na+ in urine. Format: functional. The procedure, abridged:
as §1

Turning to `NS(=O)(=O)c1cc(S(=O)(=O)[O-])c(NCc2ccncc2)cc1Cl.[Na+]`, the Diuretic activity in the test listed under Rattus norvegicus [1] came out at 0.2 mL/kg. Also, the Saluretic activity in the test filed under Rattus norvegicus [2] stood at 0.1 m equiv 5hr-1 kg-1; in the test filed under Rattus norvegicus [3] it was 0.4 m equiv 5hr-1 kg-1; in the test filed under Rattus norvegicus [4], 0.1 m equiv 5hr-1 kg-1.
In the case of `NS(=O)(=O)c1cc(S(=O)(=O)[O-])c(NCc2ccco2)cc1Nc1ccccc1Cl.[Na+]`, the Diuretic activity in the test listed under Rattus norvegicus [1] was 1.1 mL/kg. In addition, the values for the Saluretic activity in the test listed under Rattus norvegicus [2], in the test listed under Rattus norvegicus [3] and in the test filed under Rattus norvegicus [4] were 0.6 m equiv 5hr-1 kg-1, 0.8 m equiv 5hr-1 kg-1 and 0.3 m equiv 5hr-1 kg-1, respectively.
For the molecule `NS(=O)(=O)c1cc(S(=O)(=O)[O-])c(NCc2ccco2)cc1Nc1ccc(Cl)cc1.[Na+]`, the Diuretic activity in the test listed under Rattus norvegicus [1] stood at 0.4 mL/kg. The values for the Saluretic activity in the test filed under Rattus norvegicus [2], in the test listed under Rattus norvegicus [3] and in the test filed under Rattus norvegicus [4] were 0.5 m equiv 5hr-1 kg-1, 0.4 m equiv 5hr-1 kg-1 and 0.4 m equiv 5hr-1 kg-1, respectively.
`CCOCCNc1cc(Cl)c(S(N)(=O)=O)cc1S(=O)(=O)[O-].[Na+]` returned a Diuretic activity in the test filed under Rattus norvegicus [1] of 0.4 mL/kg. Besides, the Saluretic activity in the test listed under Rattus norvegicus [2], in the test filed under Rattus norvegicus [3] and in the test filed under Rattus norvegicus [4] was 0.2 m equiv 5hr-1 kg-1 in each case.
As to `CCCCCCS(=O)(=O)c1cc(NCc2ccco2)c(S(=O)(=O)[O-])cc1S(N)(=O)=O.[Na+]`, the Diuretic activity in the test filed under Rattus norvegicus [1] is 0.7 mL/kg. In addition, the Saluretic activity was 1.2 m equiv 5hr-1 kg-1 in the test listed under Rattus norvegicus [2], 1.9 m equiv 5hr-1 kg-1 in the test filed under Rattus norvegicus [3] and 1.1 m equiv 5hr-1 kg-1 in the test filed under Rattus norvegicus [4].
For `NS(=O)(=O)c1cc(S(=O)(=O)[O-])c(NCc2ccco2)cc1S(=O)(=O)C1CCCCCC1.[Na+]`, the Diuretic activity in the test filed under Rattus norvegicus [1] came to 4 mL/kg. In addition, the results for the Saluretic activity in the test filed under Rattus norvegicus [2], in the test filed under Rattus norvegicus [3] and in the test listed under Rattus norvegicus [4] were 9.9 m equiv 5hr-1 kg-1, 2.8 m equiv 5hr-1 kg-1 and 8.9 m equiv 5hr-1 kg-1, respectively.
The corresponding values for `CN(c1cc(NCc2ccco2)c(S(=O)(=O)[O-])cc1S(N)(=O)=O)C1CCCCC1.[K+]` are 0.8 mL/kg, 0.6 m equiv 5hr-1 kg-1, 1 m equiv 5hr-1 kg-1 and 0.4 m equiv 5hr-1 kg-1.
In turn, `NS(=O)(=O)c1cc(S(=O)(=O)[O-])c(Cl)cc1NCc1ccco1.[Na+]` had a Diuretic activity in the test listed under Rattus norvegicus [1] of 0.5 mL/kg. Further, the Saluretic activity came out at 1 m equiv 5hr-1 kg-1 in the test filed under Rattus norvegicus [2], 0.9 m equiv 5hr-1 kg-1 in the test listed under Rattus norvegicus [3] and 0.5 m equiv 5hr-1 kg-1 in the test filed under Rattus norvegicus [4].
In the case of `COc1ccccc1CNc1cc(Cl)c(S(N)(=O)=O)cc1S(=O)(=O)[O-].[Na+]`, the Diuretic activity in the test listed under Rattus norvegicus [1] turned out to be 0.2 mL/kg. Besides, the figures for the Saluretic activity in the test listed under Rattus norvegicus [2], in the test listed under Rattus norvegicus [3] and in the test filed under Rattus norvegicus [4] were 0.1 m equiv 5hr-1 kg-1, 0.3 m equiv 5hr-1 kg-1 and 0.1 m equiv 5hr-1 kg-1, respectively.
The molecule `NS(=O)(=O)c1cc(S(=O)(=O)[O-])c(NCc2ccco2)cc1Oc1ccccc1.[K+]` had a Diuretic activity in the test listed under Rattus norvegicus [1] of 1.8 mL/kg. For the same molecule, the Saluretic activity in the test filed under Rattus norvegicus [2] is listed as 7.1 m equiv 5hr-1 kg-1; in the test listed under Rattus norvegicus [3], 1.5 m equiv 5hr-1 kg-1; in the test listed under Rattus norvegicus [4], 5 m equiv 5hr-1 kg-1.
`CN(C)S(=O)(=O)c1cc(S(=O)(=O)[O-])c(NCc2ccco2)cc1Oc1ccccc1.[K+]` yielded a Diuretic activity in the test filed under Rattus norvegicus [1] of 1.2 mL/kg. Further, the Saluretic activity in the test listed under Rattus norvegicus [2] is reported as 0.7 m equiv 5hr-1 kg-1; in the test listed under Rattus norvegicus [3] it was 1.1 m equiv 5hr-1 kg-1; in the test listed under Rattus norvegicus [4], 0.3 m equiv 5hr-1 kg-1.
In the test filed under Rattus norvegicus [1], `CNS(=O)(=O)c1cc(S(=O)(=O)[O-])c(NCc2ccco2)cc1Oc1ccccc1.[K+]` yielded a Diuretic activity of 1.6 mL/kg. Moreover, the Saluretic activity amounted to 1 m equiv 5hr-1 kg-1 in the test filed under Rattus norvegicus [2], 0.8 m equiv 5hr-1 kg-1 in the test listed under Rattus norvegicus [3] and 0.8 m equiv 5hr-1 kg-1 in the test filed under Rattus norvegicus [4].
On to `CC(C)CS(=O)(=O)c1cc(NCc2ccco2)c(S(=O)(=O)[O-])cc1S(N)(=O)=O.[Na+]`, for which the Diuretic activity in the test listed under Rattus norvegicus [1] turned out to be 2.8 mL/kg. Further, the values for the Saluretic activity in the test listed under Rattus norvegicus [2], in the test filed under Rattus norvegicus [3] and in the test listed under Rattus norvegicus [4] were 8.1 m equiv 5hr-1 kg-1, 2.5 m equiv 5hr-1 kg-1 and 7.6 m equiv 5hr-1 kg-1, respectively.
On to `Cc1cccc(Oc2cc(NCc3ccco3)c(S(=O)(=O)[O-])cc2S(N)(=O)=O)c1.[K+]`, for which the Diuretic activity in the test filed under Rattus norvegicus [1] stood at 4.4 mL/kg. Besides, the Saluretic activity in the test listed under Rattus norvegicus [2] amounted to 7.9 m equiv 5hr-1 kg-1; in the test filed under Rattus norvegicus [3], 2.2 m equiv 5hr-1 kg-1; in the test listed under Rattus norvegicus [4], 6.7 m equiv 5hr-1 kg-1.
As for `CCC(C)S(=O)(=O)c1cc(NCc2ccco2)c(S(=O)(=O)[O-])cc1S(N)(=O)=O.[Na+]` (stereo not given), the Diuretic activity in the test listed under Rattus norvegicus [1] amounted to 4.5 mL/kg. Moreover, the Saluretic activity in the test listed under Rattus norvegicus [2] was 8.5 m equiv 5hr-1 kg-1; in the test listed under Rattus norvegicus [3] it was 1.9 m equiv 5hr-1 kg-1; in the test filed under Rattus norvegicus [4], 6.7 m equiv 5hr-1 kg-1.
On to `CN(c1ccccc1)c1cc(NCc2ccco2)c(S(=O)(=O)[O-])cc1S(N)(=O)=O.[K+]`, for which the Diuretic activity in the test filed under Rattus norvegicus [1] is 3.1 mL/kg. Further, the Saluretic activity in the test filed under Rattus norvegicus [2] was determined as 7.4 m equiv 5hr-1 kg-1; in the test filed under Rattus norvegicus [3] it was 1.7 m equiv 5hr-1 kg-1; in the test listed under Rattus norvegicus [4] it was 6.3 m equiv 5hr-1 kg-1.
In the test listed under Rattus norvegicus [1], `NCc1ccco1.NS(=O)(=O)c1cc(S(=O)(=O)O)c(NCc2ccco2)cc1Cl` showed a Diuretic activity of 3.2 mL/kg. Also, the Saluretic activity in the test listed under Rattus norvegicus [2] turned out to be 7.2 m equiv 5hr-1 kg-1; in the test filed under Rattus norvegicus [3] it was 2.3 m equiv 5hr-1 kg-1; in the test filed under Rattus norvegicus [4] it was 6.3 m equiv 5hr-1 kg-1.
As to `CN(Cc1ccco1)c1cc(Cl)c(S(N)(=O)=O)cc1S(=O)(=O)[O-].[Na+]`, the Diuretic activity in the test listed under Rattus norvegicus [1] stood at 0.8 mL/kg. Moreover, the Saluretic activity in the test listed under Rattus norvegicus [2] amounted to 0.8 m equiv 5hr-1 kg-1; in the test filed under Rattus norvegicus [3] it was 0.5 m equiv 5hr-1 kg-1; in the test listed under Rattus norvegicus [4], 0.8 m equiv 5hr-1 kg-1.
As to `Cc1ccccc1Nc1cc(NCc2ccco2)c(S(=O)(=O)[O-])cc1S(N)(=O)=O.[Na+]`, the Diuretic activity in the test listed under Rattus norvegicus [1] was 0.6 mL/kg. Besides, the figures for the Saluretic activity in the test listed under Rattus norvegicus [2], in the test filed under Rattus norvegicus [3] and in the test filed under Rattus norvegicus [4] were 0.6 m equiv 5hr-1 kg-1, 1 m equiv 5hr-1 kg-1 and 0.7 m equiv 5hr-1 kg-1, respectively.
`NS(=O)(=O)c1cc(S(=O)(=O)[O-])c(NCc2ccco2)cc1Oc1ccc(Cl)cc1.[K+]`: in the test listed under Rattus norvegicus [1], the Diuretic activity was found to be 2.2 mL/kg. For the same molecule, the Saluretic activity in the test listed under Rattus norvegicus [2] is 6.4 m equiv 5hr-1 kg-1; in the test filed under Rattus norvegicus [3] it was 2 m equiv 5hr-1 kg-1; in the test listed under Rattus norvegicus [4] it was 5.1 m equiv 5hr-1 kg-1.
The corresponding values for `NS(=O)(=O)c1cc(S(=O)(=O)[O-])c(NCc2ccco2)cc1NCc1ccccc1.[K+]` are 1 mL/kg, 1.2 m equiv 5hr-1 kg-1, 0.6 m equiv 5hr-1 kg-1 and 0.8 m equiv 5hr-1 kg-1.
In turn, `Cc1ccc(N(C)c2cc(NCc3ccco3)c(S(=O)(=O)[O-])cc2S(N)(=O)=O)cc1.[Na+]` returned a Diuretic activity in the test filed under Rattus norvegicus [1] of 1.2 mL/kg. Further, the Saluretic activity is on record as 2.3 m equiv 5hr-1 kg-1 in the test listed under Rattus norvegicus [2], 1.9 m equiv 5hr-1 kg-1 in the test filed under Rattus norvegicus [3] and 1.6 m equiv 5hr-1 kg-1 in the test listed under Rattus norvegicus [4].
The corresponding values for `NS(=O)(=O)c1cc(S(=O)(=O)[O-])c(NCc2ccco2)cc1S(=O)(=O)Cc1ccccc1.[K+]` are 1 mL/kg, 0.7 m equiv 5hr-1 kg-1, 0.6 m equiv 5hr-1 kg-1 and 0.8 m equiv 5hr-1 kg-1.
The corresponding values for `CN(c1ccccc1)c1cc(NCc2ccco2)c(S(=O)(=O)O)cc1S(N)(=O)=O.NC(N)=NC(=O)c1nc(Cl)c(N)nc1N` are 3.3 mL/kg, 2.3 m equiv 5hr-1 kg-1, 0.4 m equiv 5hr-1 kg-1 and 3.5 m equiv 5hr-1 kg-1.
The corresponding values for `CN(c1ccccc1)c1cc(NCc2ccco2)c(S(=O)(=O)O)cc1S(N)(=O)=O.N` are 4.8 mL/kg, 8.3 m equiv 5hr-1 kg-1, 2.1 m equiv 5hr-1 kg-1 and 6.8 m equiv 5hr-1 kg-1.
Turning to `NS(=O)(=O)c1cc(S(=O)(=O)[O-])c(N(Cc2ccccc2)Cc2ccccc2)cc1Cl.[Na+]`, the Diuretic activity in the test listed under Rattus norvegicus [1] was 0.7 mL/kg. Moreover, the Saluretic activity is 0.9 m equiv 5hr-1 kg-1 in the test filed under Rattus norvegicus [2], 0.8 m equiv 5hr-1 kg-1 in the test filed under Rattus norvegicus [3] and 0.3 m equiv 5hr-1 kg-1 in the test listed under Rattus norvegicus [4].
In turn, `NS(=O)(=O)c1cc(S(=O)(=O)[O-])c(Oc2ccccc2)cc1NCc1ccco1.[K+]` gave a Diuretic activity in the test filed under Rattus norvegicus [1] of 0.8 mL/kg. Also, the Saluretic activity in the test listed under Rattus norvegicus [2] is recorded as 0.8 m equiv 5hr-1 kg-1; in the test listed under Rattus norvegicus [3], 1 m equiv 5hr-1 kg-1; in the test filed under Rattus norvegicus [4], 0.8 m equiv 5hr-1 kg-1.
For `CN(c1ccc(Cl)cc1)c1cc(NCc2ccco2)c(S(=O)(=O)[O-])cc1S(N)(=O)=O.[Na+]`, in the test filed under Rattus norvegicus [1], the Diuretic activity is 1.2 mL/kg. For the same molecule, the Saluretic activity in the test filed under Rattus norvegicus [2] came out at 0.7 m equiv 5hr-1 kg-1; in the test listed under Rattus norvegicus [3], 1.1 m equiv 5hr-1 kg-1; in the test filed under Rattus norvegicus [4] it was 0.7 m equiv 5hr-1 kg-1.
The molecule `NC(CO)(CO)CO.NS(=O)(=O)c1cc(S(=O)(=O)O)c(NCc2ccco2)cc1Oc1ccccc1` yielded a Diuretic activity in the test filed under Rattus norvegicus [1] of 4.1 mL/kg. The Saluretic activity in the test filed under Rattus norvegicus [2] was found to be 7.8 m equiv 5hr-1 kg-1; in the test filed under Rattus norvegicus [3] it was 2.2 m equiv 5hr-1 kg-1; in the test listed under Rattus norvegicus [4] it was 5.8 m equiv 5hr-1 kg-1.
The corresponding values for `Cc1cccc(Nc2cc(NCc3ccco3)c(S(=O)(=O)[O-])cc2S(N)(=O)=O)c1.[Na+]` are 0.8 mL/kg, 0.9 m equiv 5hr-1 kg-1, 1.5 m equiv 5hr-1 kg-1 and 0.6 m equiv 5hr-1 kg-1.
